Screening results from PubChem BioAssay.
Hep lipid drop: modulators of hepatic lipid droplet formation; actives 0.4% (n = 240,000); inhibition, % at 6.5 µM; AML12 mouse hepatocytes, oleate lipid droplets, BODIPY imaging;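 active = lipid droplet intensity inhibited by at least 50%, with more than 500 cells counted; inconclusive = wells with under 300 cells, treated as cytotoxic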
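Assay system: AML12 mouse liver cells | Compound: 6.5 µM single-point dosing | Schedule: Overnight exposure | Technique: Fluorescence imaging, 20x objective, two fields per well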
T cruzi inh: blocks replication of Trypanosoma cruzi. actives 1.4% (n = 300,000). inhibition, % (concentration not given with the values). T. cruzi beta-gal in NIH3T3, luminescence, 90 h. AID 1885;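 active = mean inhibition across valid replicates above about 55%, limit read from the data; inconclusive = mean below that limit but half or more replicates reach it; inactive = mean below it, under half of replicates reach it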;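 also: signal also drops with host cell toxicity which is not excluded here; higher percent means less beta-gal luminescence so fewer parasites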
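Test system: β-gal T. cruzi (Tulahuen C4) inside NIH/3T3 cells / Quantity: 5,000 cells/well / Measured by: luminescence from GalScreen with 0.05% NP40, read after 60 min / Medium: DMEM plus 2% FBS / Measure: parasite load inhibition, % / Reagent: Tulahuen C4 trypomastigotes, 5000/well / Schedule: co-culture of at least 90 h after 3 h attachment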
L major viab: Leishmania major promastigote growth inhibition; actives 9% (n = 200,000); AID 1063; inhibition, % at 10 µM; Leishmania major promastigotes, resazurin fluorescence viability; in the data active = inhibition above about 50%;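 also: promastigotes grown with compound for 44 hours at 28 °C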
Redox H2O2 prof: compounds producing H2O2 with reducing agent – biochemical, NIH compound library profiling, artefact control for MLSCN library redox annotation, primary screen; DTT-dependent redox cycling H2O2, phenol red/HRP absorbance; 100% = 100 µM peroxide control, 0% = buffer; activation, % at 10 µM; actives 0.03% (n = 200,000); AID 878;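 active = activation of at least 50% relative to the plate's high and low controls in the primary single-dose screen; inactive = activation below 50%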;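 also: compound incubated with DTT at 0.8 mM final as the reducing agent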
MPTP block: permeability transition pore inhibition | inhibition, % at 10 µM | actives 1.4% (n = 360,000) | isolated mouse mitochondria, Ca2+ swelling absorbance, 30 min;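 active = inhibition of 50% or more, scaled per plate between neutral and stimulator controls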
Hits are given with their value; n = inactive; u = inconclusive; x = no result shown. The sample as a whole holds a higher share of hits than the screen did.

SMILES	Hep lipid drop	T cruzi inh	L major viab	Redox H2O2 prof	MPTP block
CCOc1ncccc1C(=O)OCC(=O)N(CC)c1ccccc1	n	n	n	n	n
COc1ccc(NS(=O)(=O)c2cccs2)cc1S(=O)(=O)N1CCCCC1	x	n	x	x	n
COc1ccccc1/C=C/C=N/N1CCN(Cc2ccc(Cl)cc2)CC1	x	n	85	n	n
CCOC(=O)c1sc(NC(=O)c2cccnc2)c(C#N)c1C	x	n	n	n	n
CC(NC(=O)C1CC(=O)N(c2ccc3c(c2)OCCO3)C1)c1ccccc1 (configuration not stated)	x	x	x	x	n
Cc1csc(C2=C(O)CN(CCc3ccccc3)C2=N)n1	x	n	99	n	n
Cc1cc(C(=O)NCCC(C)C)c2ccccc2n1	n	n	x	x	n
Cc1nc(NC(=O)C23CC4CC(CC(C4)C2)C3)sc1Cc1ccc2c(c1)OCO2	n	65	n	n	n
Cc1ccc(S(=O)(=O)Nc2cc(C(=O)NCCN(C)C)ccc2N2CCCCC2)cc1	n	x	87	n	n
Cc1ccc(NC(=O)CCN2CCN(C/C=C/c3ccccc3)CC2)cc1	n	x	94	n	n
O=C(N[C@@H](Cc1ccccc1)c1nc2ccccc2[nH]1)c1cc([N+](=O)[O-])ccc1Cl	n	n	89	n	n
Cc1ccc2nc(N/N=C/c3ccco3)cc(C)c2c1	n	n	62	n	n
CCCCC(=O)OCc1nc(N)nc(Nc2ccccc2C)n1	n	n	63	n	n
CCCCN(CC)S(=O)(=O)c1ccc(C(=O)Nc2nnc(-c3cccs3)o2)cc1	n	63	99	n	x
O=C(CCC(=O)OCC(=O)c1ccc([N+](=O)[O-])cc1)NC1CCCCC1	n	n	77	x	n
COc1cccc2sc(NN)nc12	n	n	60.0	n	n
COCCN(C(=O)Cc1cccs1)C(C(=O)NCc1ccc(OC)cc1)c1ccc(C)cc1 (configuration not stated)	n	n	n	n	n
O=C(N/N=C/c1cccc([N+](=O)[O-])c1)C1CC(=O)N(c2ccc(Cl)cc2)C1 (configuration not stated)	x	n	95	n	n
Cc1ccc(/C=N\NC(=O)COc2ccc(C)cc2[N+](=O)[O-])cc1	n	n	n	n	n
COC(=O)c1cn(NC(=O)/C=C/c2ccc(OC)c(OC)c2)c(=O)c2ccccc12	n	n	n	n	n
CC(C)(C)C1CCc2[nH]c3ccccc3c(=O)c2C1 (configuration not stated)	x	59.1	99.6	n	n
COc1ccccc1CNC(=O)c1c(N)n(CCCN2CCOCC2)c2nc3ccccc3nc12	x	n	51	n	n
CC1CC(C)CN(CCC(=O)Nc2cccc(Cl)c2)C1 (configuration not stated)	n	n	83	n	n
CCN1C(=O)[C@@H]2Cc3c([nH]c4ccccc34)C(c3ccc(OC)cc3)N2C1=S (some centres not stated)	n	n	x	x	n
COc1ccccc1C(=O)N1CCCC(C)(C(=O)NS(=O)(=O)C2CC2)C1 (configuration not stated)	x	x	x	x	n
SMILES	Hep lipid drop	T cruzi inh	L major viab	Redox H2O2 prof	MPTP block
CC(=O)NC(Cc1ccccc1)C(=O)NC(Cc1ccccc1)C(=O)O (configuration not stated)	x	n	x	x	n
O=C(/C=C/c1ccc(Cl)cc1Cl)Nc1ccncc1	n	n	95.2	n	n
Cc1ccc(C(=O)Nc2ccncc2)cc1[N+](=O)[O-]	n	n	x	x	n
CCCC(=O)NC(c1ccccc1OC)c1ccc2cccnc2c1O (configuration not stated)	n	81	100	n	n
COCCNC(=S)NC(=O)CC12CC3CC(CC(C3)C1)C2	n	n	88	n	n
CNC(=O)C1=C(C)n2c(nc3ccccc32)NC1c1ccc(OC)cc1 (configuration not stated)	n	n	n	n	n
Cc1ccccc1NC(=O)c1ccc(Nc2c([N+](=O)[O-])cc([N+](=O)[O-])c3ccccc23)cc1	n	63.3	n	n	n
O=C1/C(=C/c2cccnc2)Sc2ccccc21	x	n	83	n	n
CO/N=C(/CS(=O)(=O)c1ccc(C)cc1)c1ccc(OC)cc1	x	n	80	n	n
CCN(CC)c1ccc2c(C)c(CN3CCOCC3)c(=O)oc2c1	x	n	100.2	n	n
O=C(NC1CCN(Cc2ccccc2)CC1)c1ccccc1Cl	x	n	x	x	n
O=C(CN1C(=O)NC2(CCCC2)C1=O)N1CCN(c2ccc(C(F)(F)F)cc2[N+](=O)[O-])CC1	x	x	x	x	n
CC(C)c1cccc(-c2ccc3c(c2)S(=O)(=O)c2cccc(C(=O)NCc4ccco4)c2C3=O)c1	x	x	x	x	n
Cn1c(/C=C/c2ccc([N+](=O)[O-])o2)nc2ccccc2c1=O	x	67	100	n	n
CN(C)c1ccc(N=C/C=C2\N(C)c3ccccc3C2(C)C)cc1	x	n	100.7	n	n
Cc1cccc(C)c1OCCNC(=O)OCc1ccccc1	n	n	n	n	n
O=C(Cn1cnc2cc([N+](=O)[O-])ccc2c1=O)NCc1ccccc1	n	n	60	n	n
CCN(CC)c1ccc2c(C)c(CO)c(=O)oc2c1	n	n	n	n	n
CCOc1ccccc1/C=C(\C#N)C(=O)NC1CC1	x	n	x	x	n
CCN1CCCc2cc(CN(CCN3CCOCC3)C(=S)Nc3cccc(OC)c3)ccc21	n	n	n	n	n
COc1ccc(C(C(=O)NC2CCCCC2)N(C(=O)CCl)c2ccc(OC)cc2)cc1 (configuration not stated)	n	n	93	n	n
O=C(COC(=O)c1ccccc1Cl)NC(=O)NCc1ccccc1	n	n	83	n	n
Cn1nc(C(=O)NCc2ccc(F)cc2)cc1C(=O)NCc1ccc(F)cc1	x	x	x	x	n
CC1=NOC(=O)/C1=C\c1ccc(-c2cccc(Cl)c2)o1	x	n	97	n	n
COc1cc(/C=C/C(=O)c2ccc(O)cc2)ccc1OCC#N	n	n	98.5	n	n
SMILES	Hep lipid drop	T cruzi inh	L major viab	Redox H2O2 prof	MPTP block
COc1ccc(-c2nnc(NC(=O)C3=COCCO3)o2)cc1	n	n	n	n	n
CNc1nc(-c2ccc(S(=O)(=O)N3CCCCC3)cc2)cs1	x	x	x	x	n
Cn1c(=O)c([N+](=O)[O-])c(NCc2ccccc2Cl)c2ccccc21	n	n	x	x	n
Cc1cc(C)cc(NC(=O)CN(C)CC(=O)N(CC(C)C)c2c(N)n(CC(C)C)c(=O)[nH]c2=O)c1	x	x	x	x	n
OCCCCNCc1ccc(OCc2ccc(Cl)cc2Cl)cc1	x	60	101	n	n
Cc1[nH]c2ccc(F)cc2c1CCN(Cc1ccncc1)C(=S)Nc1ccccc1	n	n	74	n	n
O=[N+]([O-])c1ccc(Nc2ccccc2)nc1	n	n	55.5	n	n
CCOc1ccc(S(=O)(=O)NCc2ccc(OC)cc2)c2cccnc12	n	n	90	n	n
COc1cc(C(=O)NCCCNc2ccc([N+](=O)[O-])cc2)cc(OC)c1OC	n	n	76.9	n	n
